Experimental data published in ChEMBL document CHEMBL4368879, “Crystallographic and SAR analyses reveal the high requirements needed to selectively and potently inhibit SIRT2 deacetylase and decanoylase” (Medchemcomm, 2019).
Active and inactive are the calls of the source. The rule behind the calls is not given here.

Key:
[1] = target: T1, NAD-dependent protein deacetylase sirtuin-1 (Homo sapiens) (UniProt Q96EB6); experiment: Inhibition of recombinant SIRT1 (unknown origin) using RLIK(Ac)AMC as substrate assessed as reduction in deacetylase activity after 2 hrs in presence of NAD+ by fluorescence assay
T1 sequence (whole entry): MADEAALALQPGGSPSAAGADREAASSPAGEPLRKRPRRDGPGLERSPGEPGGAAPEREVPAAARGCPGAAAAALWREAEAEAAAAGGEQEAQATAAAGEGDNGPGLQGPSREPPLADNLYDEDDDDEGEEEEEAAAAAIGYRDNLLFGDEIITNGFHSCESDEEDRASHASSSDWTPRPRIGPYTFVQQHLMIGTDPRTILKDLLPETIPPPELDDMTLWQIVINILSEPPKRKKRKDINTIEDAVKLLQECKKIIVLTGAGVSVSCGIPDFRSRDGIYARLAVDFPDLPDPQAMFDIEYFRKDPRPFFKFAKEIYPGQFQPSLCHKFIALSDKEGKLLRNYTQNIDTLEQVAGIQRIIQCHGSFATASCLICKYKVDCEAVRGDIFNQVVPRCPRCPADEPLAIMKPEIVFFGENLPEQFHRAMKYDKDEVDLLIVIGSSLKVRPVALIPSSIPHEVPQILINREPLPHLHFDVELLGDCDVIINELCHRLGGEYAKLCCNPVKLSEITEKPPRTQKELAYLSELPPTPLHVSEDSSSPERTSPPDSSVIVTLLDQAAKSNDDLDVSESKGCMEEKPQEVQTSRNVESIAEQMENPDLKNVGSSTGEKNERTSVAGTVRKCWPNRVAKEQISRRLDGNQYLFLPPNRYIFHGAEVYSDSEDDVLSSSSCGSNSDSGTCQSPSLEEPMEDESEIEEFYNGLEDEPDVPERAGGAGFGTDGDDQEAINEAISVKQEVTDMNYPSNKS
Procedure, shortened: (§1)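 Fluorogenic sirtuin assay in 25 mM Tris–HCl pH 8.0, 150 mM NaCl, 10% glycerol. Enzyme at 0.1 μM with 10 μM substrate (RLIK(Ac)AMC or ETDK(Ca)AMC) and 400 μM NAD+, 2 h at 25 °C with shaking. Reaction stopped with a trypsin plus 4 mM nicotinamide solution, then 30 min more at 25 °C. Fluorescence read on a plate reader.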

[2] = target: NAD-dependent protein deacylase sirtuin-6 (Homo sapiens) (UniProt Q8N6T7); experiment: Inhibition of recombinant SIRT6 (unknown origin) using ETDK(Ca)AMC as substrate assessed as reduction in decanoylase activity after 2 hrs in presence of NAD+ by fluorescence assay; procedure, shortened: as §1
[3] = target: T2, NAD-dependent protein deacetylase sirtuin-3, mitochondrial (Homo sapiens) (UniProt Q9NTG7); experiment: Inhibition of recombinant SIRT3 (unknown origin) using RLIK(Ac)AMC as substrate assessed as reduction in deacetylase activity after 2 hrs in presence of NAD+ by fluorescence assay; procedure, shortened: as §1
T2 sequence (whole entry): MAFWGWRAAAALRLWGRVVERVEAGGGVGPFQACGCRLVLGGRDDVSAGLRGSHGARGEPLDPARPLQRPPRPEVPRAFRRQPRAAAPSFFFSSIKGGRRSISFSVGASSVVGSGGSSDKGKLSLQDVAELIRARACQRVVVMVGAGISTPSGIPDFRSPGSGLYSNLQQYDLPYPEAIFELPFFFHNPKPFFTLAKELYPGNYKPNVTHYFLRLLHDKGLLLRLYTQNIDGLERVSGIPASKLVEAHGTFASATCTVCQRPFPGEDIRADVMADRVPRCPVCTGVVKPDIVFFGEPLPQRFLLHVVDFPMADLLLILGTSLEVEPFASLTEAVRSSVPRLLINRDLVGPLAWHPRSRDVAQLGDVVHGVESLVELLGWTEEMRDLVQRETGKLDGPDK

[4] = target: T3, NAD-dependent protein deacetylase sirtuin-2 (Homo sapiens) (UniProt Q8IXJ6); experiment: Inhibition of recombinant SIRT2 (unknown origin) using ETDK(Ca)AMC as substrate assessed as reduction in decanoylase activity at 100 uM after 2 hrs in presence of NAD+ by fluorescence assay relative to control; procedure, shortened: as §1
T3 sequence (whole entry): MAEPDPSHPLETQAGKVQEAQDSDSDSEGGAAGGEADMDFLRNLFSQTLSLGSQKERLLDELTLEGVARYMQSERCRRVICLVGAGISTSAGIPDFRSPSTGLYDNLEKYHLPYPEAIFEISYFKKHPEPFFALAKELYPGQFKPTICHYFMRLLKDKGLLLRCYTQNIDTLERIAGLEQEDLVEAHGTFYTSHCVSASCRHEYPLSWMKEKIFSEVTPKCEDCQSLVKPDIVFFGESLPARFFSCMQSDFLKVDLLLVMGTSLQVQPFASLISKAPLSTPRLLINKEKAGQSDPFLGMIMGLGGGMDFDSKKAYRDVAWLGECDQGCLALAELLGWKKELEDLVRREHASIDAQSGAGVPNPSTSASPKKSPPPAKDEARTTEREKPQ

[5] = target: NAD-dependent protein deacylase sirtuin-5, mitochondrial (Homo sapiens) (UniProt Q9NXA8); experiment: Inhibition of recombinant SIRT5 (unknown origin) using ETDK(Ca)AMC as substrate assessed as reduction in decanoylase activity after 2 hrs in presence of NAD+ by fluorescence assay; procedure, shortened: as §1
[6] = target: T3, NAD-dependent protein deacetylase sirtuin-2 (Homo sapiens); experiment: Inhibition of recombinant SIRT2 (unknown origin) using RLIK(Ac)AMC as substrate assessed as reduction in deacetylase activity at 100 uM after 2 hrs in presence of NAD+ by fluorescence assay relative to control; procedure, shortened: as §1
[7] = target: NAD-dependent protein deacylase sirtuin-5, mitochondrial (Homo sapiens) (UniProt Q9NXA8); experiment: Inhibition of recombinant SIRT5 (unknown origin) using RLIK(Ac)AMC as substrate assessed as reduction in deacetylase activity after 2 hrs in presence of NAD+ by fluorescence assay; procedure, shortened: as §1
[8] = target: T3, NAD-dependent protein deacetylase sirtuin-2 (Homo sapiens); experiment: Inhibition of recombinant SIRT2 (unknown origin) using RLIK(Ac)AMC as substrate assessed as reduction in deacetylase activity at 10 uM after 2 hrs in presence of NAD+ by fluorescence assay relative to control; procedure, shortened: as §1
[9] = target: T1, NAD-dependent protein deacetylase sirtuin-1 (Homo sapiens); experiment: Inhibition of recombinant SIRT1 (unknown origin) using ETDK(Ca)AMC as substrate assessed as reduction in decanoylase activity after 2 hrs in presence of NAD+ by fluorescence assay; procedure, shortened: as §1
[10] = target: T3, NAD-dependent protein deacetylase sirtuin-2 (Homo sapiens); experiment: Inhibition of recombinant SIRT2 (unknown origin) using ETDK(Ca)AMC as substrate assessed as reduction in decanoylase activity at 10 uM after 2 hrs in presence of NAD+ by fluorescence assay relative to control; procedure, shortened: as §1
[11] = target: T4, NAD-dependent protein deacetylase sirtuin-2 (Homo sapiens, UniProt Q8IXJ6); experiment: Inhibition of recombinant SIRT2 (unknown origin) using RLIK(Ac)AMC as substrate assessed as reduction in deacetylase activity after 2 hrs in presence of NAD+ by fluorescence assay; procedure, shortened: as §1
T4 sequence (Q8IXJ6 whole entry): T3 sequence (whole entry)

[12] = target: T2, NAD-dependent protein deacetylase sirtuin-3, mitochondrial (Homo sapiens); experiment: Inhibition of recombinant SIRT3 (unknown origin) using ETDK(Ca)AMC as substrate assessed as reduction in decanoylase activity after 2 hrs in presence of NAD+ by fluorescence assay; procedure, shortened: as §1
[13] = target: T4, NAD-dependent protein deacetylase sirtuin-2; experiment: Inhibition of recombinant SIRT2 (unknown origin) using ETDK(Ca)AMC as substrate assessed as reduction in decanoylase activity after 2 hrs in presence of NAD+ by fluorescence assay; procedure, shortened: as §1
[14] = target: NAD-dependent protein deacylase sirtuin-6 (Homo sapiens) (UniProt Q8N6T7); experiment: Inhibition of recombinant SIRT6 (unknown origin) using RLIK(Ac)AMC as substrate assessed as reduction in deacetylase activity after 2 hrs in presence of NAD+ by fluorescence assay; procedure, shortened: as §1

Sequence of NAD-dependent protein deacylase sirtuin-6 (Homo sapiens) (Q8N6T7 whole entry): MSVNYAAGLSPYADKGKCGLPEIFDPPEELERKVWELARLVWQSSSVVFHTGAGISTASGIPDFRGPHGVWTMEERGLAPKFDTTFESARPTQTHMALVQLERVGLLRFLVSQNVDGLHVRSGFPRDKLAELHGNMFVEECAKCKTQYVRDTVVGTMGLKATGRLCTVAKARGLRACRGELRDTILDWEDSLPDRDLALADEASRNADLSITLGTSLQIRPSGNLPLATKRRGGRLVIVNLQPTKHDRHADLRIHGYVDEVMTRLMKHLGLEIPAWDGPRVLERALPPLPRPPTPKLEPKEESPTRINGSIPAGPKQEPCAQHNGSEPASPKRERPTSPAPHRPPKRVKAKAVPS
Sequence of NAD-dependent protein deacylase sirtuin-5, mitochondrial (Homo sapiens) (Q9NXA8 37-310 limits assumed): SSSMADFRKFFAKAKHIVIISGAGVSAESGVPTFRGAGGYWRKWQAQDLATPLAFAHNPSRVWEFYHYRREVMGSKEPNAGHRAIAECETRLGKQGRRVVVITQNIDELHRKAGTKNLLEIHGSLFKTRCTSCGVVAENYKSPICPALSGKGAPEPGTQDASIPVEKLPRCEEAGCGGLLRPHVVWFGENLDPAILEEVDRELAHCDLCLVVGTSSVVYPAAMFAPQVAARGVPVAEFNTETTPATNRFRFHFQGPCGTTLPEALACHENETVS

| inhibition [1] | inhibition [2] | inhibition [3] | inhibition [4] [%] | inhibition [5] | inhibition [6] [%] | inhibition [7] | inhibition [8] [%] | inhibition [9] | inhibition [10] [%] | IC50 [11] [µM] | inhibition [12] | IC50 [13] [µM] | inhibition [14] | SMILES |
| --- | --- | --- | --- | --- | --- | --- | --- | --- | --- | --- | --- | --- | --- | --- |
|  |  |  | 18 |  | 50 |  | 8 |  | 5 |  |  |  |  | Cc1cc(C)nc(SCC(=O)Nc2ccc(S(=O)(=O)c3ccccc3)cc2)n1 |
|  |  |  | 23 |  | 40 |  | 5 |  | 4 |  |  |  |  | Cc1cc(C)nc(SCC(=O)Nc2ccc([S+]([O-])c3ccccc3)cc2)n1 (stereo unspecified) |
|  |  |  | 58 |  | 53 |  | 42 |  | 42 |  |  |  |  | Cc1cc(C)nc(SCC(=O)Nc2ccc(Sc3cccc4ccccc34)cc2)n1 |
|  |  |  | 38 |  | 70 |  | 51 |  | 23 |  |  |  |  | Cc1cc(C)nc(SCC(=O)Nc2ccc(Sc3ccc4ccccc4c3)cc2)n1 |
|  |  |  |  |  | 76 |  | 53 |  | 32 |  |  |  |  | Cc1cc(C)nc(SCC(=O)Nc2cccc(COc3ccccc3)c2)n1 |
|  |  |  | 30 |  | 73 |  | 65 |  | 5 | 6.65 |  | 62.1 |  | Cc1cc(C)nc(SCC(=O)Nc2cccc(Sc3ccccc3)c2)n1 |
|  |  |  | 53 |  | 80 |  | 70 |  | 38 | 1.32 |  | 11.6 |  | Cc1cc(C)nc(SCC(=O)Nc2ccc(Sc3ccccc3)cc2)n1 |

The remaining lines, values behind:

| SMILES | inhibition [1] | inhibition [2] | inhibition [3] | inhibition [4] [%] | inhibition [5] | inhibition [6] [%] | inhibition [7] | inhibition [8] [%] | inhibition [9] | inhibition [10] [%] | IC50 [11] [µM] | inhibition [12] | IC50 [13] [µM] | inhibition [14] |
| --- | --- | --- | --- | --- | --- | --- | --- | --- | --- | --- | --- | --- | --- | --- |
| Cc1cc(C)nc(SCC(=O)Nc2ccc(Sc3cccc(C(F)(F)F)c3)cc2)n1 | inactive | inactive | inactive | 77 | inactive | 82 | inactive | 72 | inactive | 72 | 0.85 | inactive | 17.6 | inactive |
| Cc1cc(C)nc(SCC(=O)Nc2ccc(Sc3ccsc3)cc2)n1 |  |  |  | 58 |  | 62 |  | 50 |  | 18 |  |  |  |  |
| COc1cccc(Sc2ccc(NC(=O)CSc3nc(C)cc(C)n3)cc2)c1 | inactive | inactive | inactive | 80 | inactive | 85 | inactive | 80 | inactive | 70 | 0.7 | inactive | 8.33 | inactive |
| Cc1cccc(Sc2ccc(NC(=O)CSc3nc(C)cc(C)n3)cc2)c1 |  |  |  | 65 |  | 76 |  | 70 |  | 54 |  |  |  |  |
| Cc1cc(C)nc(SCC(=O)Nc2ccc(Sc3cccnc3)cc2)n1 |  |  |  | 60 |  | 67 |  | 42 |  | 23 |  |  |  |  |
| Cc1cc(C)nc(SCC(=O)Nc2ccc(Sc3ccc(OC(F)(F)F)cc3)cc2)n1 |  |  |  | 63 |  | 60 |  | 40 |  | 23 |  |  |  |  |
| COc1ccc(Sc2ccc(NC(=O)CSc3nc(C)cc(C)n3)cc2)cc1 |  |  |  | 58 |  | 65 |  | 55 |  | 20 |  |  |  |  |
| CC(=O)c1ccc(Sc2ccc(NC(=O)CSc3nc(C)cc(C)n3)cc2)cc1 |  |  |  | 35 |  | 5 |  | 6 |  | 8 |  |  |  |  |
| Cc1cc(C)nc(SCC(=O)Nc2ccc(Sc3ccc(C(F)(F)F)cc3)cc2)n1 |  |  |  | 42 |  | 51 |  | 28 |  | 18 |  |  |  |  |
| Cc1ccc(Sc2ccc(NC(=O)CSc3nc(C)cc(C)n3)cc2)cc1 |  |  |  | 70 |  | 63 |  | 30 |  | 10 |  |  |  |  |
